Values after ≈ are worked out from the molar mass of the structure shown. Active and inactive are the calls of the source. The rule behind the calls is not given here.
Experiments:
Cryptococcus neoformans [1] = experiment: Antifungal activity against Cryptococcus neoformans ATCC 32264 assessed as growth inhibition at 125 ug/mL after 48 hrs by microplate reader analysis; type: functional; conditions: ATCC 32264, 48 h, read-out: GI
Outline: (§1)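 Microplate growth-inhibition assay in RPMI-1640, compound at final 250–0.98 µg/mL (DMSO ≤1%). Inoculum 1–5 × 10³ CFU/mL. Sterility and DMSO growth controls included. Percent inhibition is computed from blank-corrected OD relative to the growth control, tested in duplicate.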

Candida tropicalis [2] = experiment: Antifungal activity against Candida tropicalis assessed as growth inhibition at 62.5 ug/mL by microplate reader analysis; type: functional; conditions: read-out: GI
Cryptococcus neoformans [3] = experiment: Antifungal activity against Cryptococcus neoformans ATCC 32264 after 48 hrs by NCCLS broth microdilution method; type: functional; conditions: ATCC 32264, 48 h, read-out: MIC100
Outline: (§2)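 Yeast MIC by NCCLS M27-A3 broth microdilution in RPMI-1640 buffered to pH 7.0 with MOPS. Twofold dilutions of 250–0.98 µg/mL, final DMSO ≤1%. Inoculum 1–5 × 10³ CFU/mL. Incubated at 30 °C in a moist dark chamber. Read visually at 48 h. MIC100 is the lowest concentration with no visible growth versus drug-free control.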

Candida tropicalis [4] = experiment: Antifungal activity against Candida tropicalis assessed as growth inhibition at 7.8 ug/mL by microplate reader analysis; type: functional; conditions: read-out: GI
Aspergillus flavus = experiment: Antifungal activity against Aspergillus flavus ATCC 9170 at 0.98 to 250 ug/mL by NCCLS broth microdilution method; type: functional, organism-based
Outline: (§3)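 MIC by broth microdilution per NCCLS M27-A3/M38-A2 in RPMI-1640 buffered to pH 7.0 with MOPS. Twofold dilutions from 250–0.98 µg/mL, final DMSO ≤1%. Inoculum 1–5 × 10³ CFU/mL. Incubated in a moist dark chamber, 30 °C for Aspergillus and 28–30 °C for dermatophytes. Read visually when control growth allowed. Endpoint is the lowest concentration giving total inhibition of visible growth (MIC100).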

Candida albicans [5] = experiment: Antifungal activity against Candida albicans ATCC 10231 after 24 hrs by microplate reader analysis; type: functional; conditions: ATCC 10231, 24 h
Outline: (§4)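 96-well RPMI-1640 wells with compound at final 250–0.98 µg/mL (DMSO ≤1%). Inoculum 100 µL, 1–5 × 10³ CFU/mL, 200 µL final. Each well includes growth (DMSO, no compound) and sterility controls. % inhibition = 100 − (CTW−SCW)/(GCW−SCW) × 100, run in duplicate.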

Candida albicans [6] = experiment: Antifungal activity against Candida albicans ATCC 10231 assessed as growth inhibition at 15.6 ug/mL after 24 hrs by microplate reader analysis; type: functional; conditions: ATCC 10231, 24 h, read-out: GI; outline: as §4
Candida tropicalis [7] = experiment: Antifungal activity against Candida tropicalis after 48 hrs by NCCLS broth microdilution method; type: functional; conditions: read-out: MIC100; outline: as §2
Cryptococcus neoformans [8] = experiment: Antifungal activity against Cryptococcus neoformans ATCC 32264 assessed as growth inhibition at 62.5 ug/mL after 48 hrs by microplate reader analysis; type: functional; conditions: ATCC 32264, 48 h, read-out: GI; outline: as §1
Cryptococcus neoformans [9] = experiment: Antifungal activity against Cryptococcus neoformans ATCC 32264 after 48 hrs by microplate reader analysis; type: functional; conditions: ATCC 32264, 48 h; outline: as §1
Cryptococcus neoformans [10] = experiment: Fungicidal activity against Cryptococcus neoformans ATCC 32264 at 0.98 to 250 ug/mL after 48 hrs by agar plate dilution method; type: functional, organism-based
Outline: (§5)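 MFC: after the microdilution MIC, material from each clear well was plated onto RPMI-1640 agar buffered with MOPS. Plates incubated at 30 °C and read after 48 h. MFC is the lowest concentration giving total inhibition of visible growth.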

Candida tropicalis [11] = experiment: Fungicidal activity against Candida tropicalis at 0.98 to 250 ug/mL after 48 hrs by agar plate dilution method; type: functional, organism-based; outline: as §5
Cryptococcus neoformans [12] = experiment: Antifungal activity against Cryptococcus neoformans ATCC 32264 assessed as growth inhibition at 31.25 ug/mL after 48 hrs by microplate reader analysis; type: functional; conditions: ATCC 32264, 48 h, read-out: GI; outline: as §1
Candida tropicalis [13] = experiment: Antifungal activity against Candida tropicalis assessed as growth inhibition at 250 ug/mL by microplate reader analysis; type: functional; conditions: read-out: GI
Candida albicans [14] = experiment: Antifungal activity against Candida albicans ATCC 10231 assessed as growth inhibition at 7.8 ug/mL after 24 hrs by microplate reader analysis; type: functional; conditions: ATCC 10231, 24 h, read-out: GI; outline: as §4
[15] = tested on: Trichophyton mentagrophytes; experiment: Antifungal activity against Trichophyton mentagrophytes ATCC 9972 at 0.98 to 250 ug/mL by NCCLS broth microdilution method; type: functional, organism-based; outline: as §3
Candida tropicalis [16] = experiment: Antifungal activity against Candida tropicalis assessed as growth inhibition at 31.25 ug/mL by microplate reader analysis; type: functional; conditions: read-out: GI
Candida albicans [17] = experiment: Antifungal activity against Candida albicans ATCC 10231 after 48 hrs by NCCLS broth microdilution method; type: functional; conditions: ATCC 10231, 48 h, read-out: MIC100; outline: as §2
[18] = Acute toxicity in bony fish assessed as mortality at 3 ug/mL after 96 hrs; conditions: actinopterygii; read-out: Activity
Outline: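 Guppy (Poecilia reticulata) acute static exposure: 10 fish per concentration in 2 L wide-mouthed jars holding the test solution. Compounds were added from […] to give the final concentrations. Dead fish were counted and removed every 24 h, with general condition noted; percentage mortality was scored at 96 h. Two experiments, each in triplicate.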

Candida tropicalis [19] = experiment: Antifungal activity against Candida tropicalis by microplate reader analysis; type: functional
Cryptococcus neoformans [20] = experiment: Antifungal activity against Cryptococcus neoformans ATCC 32264 assessed as growth inhibition at 15.6 ug/mL after 48 hrs by microplate reader analysis; type: functional; conditions: ATCC 32264, 48 h, read-out: GI; outline: as §1
Aspergillus fumigatus = experiment: Antifungal activity against Aspergillus fumigatus ATCC 26934 at 0.98 to 250 ug/mL by NCCLS broth microdilution method; type: functional, organism-based; outline: as §3
Candida tropicalis [21] = experiment: Antifungal activity against Candida tropicalis assessed as growth inhibition at 125 ug/mL by microplate reader analysis; type: functional; conditions: read-out: GI
Cryptococcus neoformans [22] = experiment: Antifungal activity against Cryptococcus neoformans ATCC 32264 assessed as growth inhibition at 3.9 ug/mL after 48 hrs by microplate reader analysis; type: functional; conditions: ATCC 32264, 48 h, read-out: GI; outline: as §1
Candida albicans [23] = experiment: Antifungal activity against Candida albicans ATCC 10231 assessed as growth inhibition at 250 ug/mL after 24 hrs by microplate reader analysis; type: functional; conditions: ATCC 10231, 24 h, read-out: GI; outline: as §4
Candida albicans [24] = experiment: Antifungal activity against Candida albicans ATCC 10231 assessed as growth inhibition at 125 ug/mL after 24 hrs by microplate reader analysis; type: functional; conditions: ATCC 10231, 24 h, read-out: GI; outline: as §4
Candida albicans [25] = experiment: Antifungal activity against Candida albicans ATCC 10231 assessed as growth inhibition at 31.25 ug/mL after 24 hrs by microplate reader analysis; type: functional; conditions: ATCC 10231, 24 h, read-out: GI; outline: as §4
Candida albicans [26] = experiment: Fungicidal activity against Candida albicans ATCC 10231 at 0.98 to 250 ug/mL after 48 hrs by agar plate dilution method; type: functional, organism-based; outline: as §5
Nannizzia gypsea = experiment: Antifungal activity against Microsporum gypseum CCC 115 at 0.98 to 250 ug/mL by NCCLS broth microdilution method; type: functional, organism-based; outline: as §3
Candida albicans [27] = experiment: Antifungal activity against Candida albicans ATCC 10231 assessed as growth inhibition at 3.9 ug/mL after 24 hrs by microplate reader analysis; type: functional; conditions: ATCC 10231, 24 h, read-out: GI; outline: as §4
Candida tropicalis [28] = experiment: Antifungal activity against Candida tropicalis assessed as growth inhibition at 3.9 ug/mL by microplate reader analysis; type: functional; conditions: read-out: GI
Cryptococcus neoformans [29] = experiment: Antifungal activity against Cryptococcus neoformans ATCC 32264 assessed as growth inhibition at 250 ug/mL after 48 hrs by microplate reader analysis; type: functional; conditions: ATCC 32264, 48 h, read-out: GI; outline: as §1
Candida tropicalis [30] = experiment: Antifungal activity against Candida tropicalis assessed as growth inhibition at 15.6 ug/mL by microplate reader analysis; type: functional; conditions: read-out: GI
Trichophyton rubrum = experiment: Antifungal activity against Trichophyton rubrum CCC 110 at 0.98 to 250 ug/mL by NCCLS broth microdilution method; type: functional, organism-based; outline: as §3
Candida albicans [31] = experiment: Antifungal activity against Candida albicans ATCC 10231 assessed as growth inhibition at 62.5 ug/mL after 24 hrs by microplate reader analysis; type: functional; conditions: ATCC 10231, 24 h, read-out: GI; outline: as §4
Aspergillus niger = experiment: Antifungal activity against Aspergillus niger ATCC 9029 at 0.98 to 250 ug/mL by NCCLS broth microdilution method; type: functional, organism-based; outline: as §3
Cryptococcus neoformans [32] = experiment: Antifungal activity against Cryptococcus neoformans ATCC 32264 assessed as growth inhibition at 7.8 ug/mL after 48 hrs by microplate reader analysis; type: functional; conditions: ATCC 32264, 48 h, read-out: GI; outline: as §1

COc1nc(N)nc2c1ncn2C12CC3CC(CC(C3)C1)C2
inhibition of growth at 125 µg/mL (Cryptococcus neoformans [1]): 88% | inhibition of growth at 62.5 µg/mL (Candida tropicalis [2]): 53.3% | MIC (Cryptococcus neoformans [3]): 250 µg/mL (≈ 835 µM) | inhibition of growth at 7.8 µg/mL (Candida tropicalis [4]): 34.5% | Activity (Aspergillus flavus): inactive | MIC50 (Candida albicans [5]): 62.5 µg/mL (≈ 209 µM) | inhibition of growth at 15.6 µg/mL (Candida albicans [6]): 34.3% | MIC (Candida tropicalis [7]): 250 µg/mL (≈ 835 µM) | inhibition of growth at 62.5 µg/mL (Cryptococcus neoformans [8]): 51.1% | MIC50 (Cryptococcus neoformans [9]): 31.2 µg/mL (≈ 104 µM) | Activity (Cryptococcus neoformans [10]): inactive | Activity (Candida tropicalis [11]): inactive | inhibition of growth at 31.25 µg/mL (Cryptococcus neoformans [12]): 56.9% | inhibition of growth at 250 µg/mL (Candida tropicalis [13]): 100% | inhibition of growth at 7.8 µg/mL (Candida albicans [14]): 23.2% | Activity [15]: inactive | inhibition of growth at 31.25 µg/mL (Candida tropicalis [16]): 47.3% | MIC (Candida albicans [17]): 250 µg/mL (≈ 835 µM) | mortality at 96 h, 3 ug/mL [18]: 0% | MIC50 (Candida tropicalis [19]): 62.5 µg/mL (≈ 209 µM) | inhibition of growth at 15.6 µg/mL (Cryptococcus neoformans [20]): 39.2% | Activity (Aspergillus fumigatus): inactive | inhibition of growth at 125 µg/mL (Candida tropicalis [21]): 81.2% | inhibition of growth at 3.9 µg/mL (Cryptococcus neoformans [22]): 0% | inhibition of growth at 250 µg/mL (Candida albicans [23]): 100% | inhibition of growth at 125 µg/mL (Candida albicans [24]): 86.8% | inhibition of growth at 31.25 µg/mL (Candida albicans [25]): 38.9% | Activity (Candida albicans [26]): inactive | Activity (Nannizzia gypsea): inactive | inhibition of growth at 3.9 µg/mL (Candida albicans [27]): 29.3% | inhibition of growth at 3.9 µg/mL (Candida tropicalis [28]): 36.4% | inhibition of growth at 250 µg/mL (Cryptococcus neoformans [29]): 100% | inhibition of growth at 15.6 µg/mL (Candida tropicalis [30]): 41.5% | Activity (Trichophyton rubrum): inactive | inhibition of growth at 62.5 µg/mL (Candida albicans [31]): 43.4% | Activity (Aspergillus niger): inactive | inhibition of growth at 7.8 µg/mL (Cryptococcus neoformans [32]): 9.5%
